The record followed here is ChEMBL document CHEMBL4513216, “Probing the Open Global Health Chemical Diversity Library for Multistage-Active Starting Points for Next-Generation Antimalarials” (ACS Infect Dis, 2020).

A short description of the data set: Toxicity liver stage against HepG2, at 10uM. The class given is cell-based. The arrangement: test concentration 10 uM, cell line HepG2-A16-CD81EGFP. Particulars: human, HepG2-A16-CD81EGFP cells; read-out: INHIBITION
An outline of the steps:
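Uninfected HepG2-A16-CD81EGFP cells, 3 × 10^3 per well, 1536-well, plated on prespotted compound at 10 μM final, parasite-free screening media added to match infected plates; puromycin 10 μM positive, DMSO 0.5% negative; run in parallel with 48 h PbLuc assay at 37 °C, 5% CO2; viability by CellTiter-Glo luminescence, normalized to controls.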
As for `CCS(=O)(=O)N1CCc2ccc(NC(=O)Nc3cccc(F)c3)cc21`, the cytotoxicity at 10 µM worked out at 38.4%.

Turning to `Cc1cnc(NC(=O)c2csc(NC3CCCC3)n2)s1`, the cytotoxicity at 10 µM worked out at 45.8%.

Take `Cc1cs/c(=N/C(=O)c2csc(NCC(C)C)n2)[nH]1`: the cytotoxicity at 10 µM amounted to 22.9%.

For `Cc1[nH]/c(=N\C(=O)c2csc(NCC(C)C)n2)sc1C`, the cytotoxicity at 10 µM came out at 47.4%.

`Cc1cc(CN2CCc3nc(N4CCOCC4)nc(O)c3CC2)c(C)s1`: the cytotoxicity at 10 µM turned out to be 6.3%.

As to `COc1ccc(CN2CCOC(CCc3ccnc(N)c3)C2)cc1` (stereo not given), the cytotoxicity at 10 µM amounted to 13.3%.

In the case of `Cc1cnn(C2CN(c3ccccc3S(=O)(=O)C(F)(F)F)C2)c1`, the cytotoxicity at 10 µM was 11.5%.

Turning to `Cc1cnn(CC(C)NCc2cc(=O)n3ccccc3n2)c1` (stereo not given), the cytotoxicity at 10 µM was -5.3%.

`Cc1c(Cl)cccc1OCC(=O)NC1(C#N)CCSC1` (stereo not given): the cytotoxicity at 10 µM worked out at 37.8%.

Consider `COCCN(CCOC)C(=O)c1cnn(C)c1C`, for which the cytotoxicity at 10 µM was -149%.

`COc1cc2c(nn1)CCN(Cc1nnc(Cc3ccccc3)o1)C2`: the cytotoxicity at 10 µM amounted to 4.25%.

As to `Cc1ccc(N2CCCN(C(=O)c3cn(C)c4ccccc34)CC2)nn1`, the cytotoxicity at 10 µM was -9.53%.

As to `N#Cc1c(Cl)nsc1NCc1cccnc1OCC(F)(F)F`, the cytotoxicity at 10 µM was determined as 25.5%.

Turning to `CN(Cc1noc(C(C)(C)C)n1)Cc1ccccc1N1CCCCC1`, the cytotoxicity at 10 µM was -4.73%.

In the case of `O=C(C1CC1)N1CCC(Oc2ccccc2Cl)CC1`, the cytotoxicity at 10 µM is 25.6%.

Turning to `Brc1ccc(-c2nnc(CN(Cc3cccs3)CC3CCCO3)o2)s1` (stereo not given), the cytotoxicity at 10 µM is 23.2%.

For `Cc1cn2c(n1)C(CNCC1=Cc3ccccc3OC1)CCC2` (stereo not given), the cytotoxicity at 10 µM was found to be 27.7%.

For `Cc1nc(C)c(C(=O)NCc2nc3cccc(C)c3n2C)o1`, the cytotoxicity at 10 µM is 40.1%.

In the case of `Cc1ccc(-c2nc(CSCCC(=O)NC(N)=O)co2)c(C)c1`, the cytotoxicity at 10 µM is -6.4%.

Take `Cc1cc(C2CCCN(CCc3ccc4c(c3)CCO4)C2)n[nH]1` (stereo not given): the cytotoxicity at 10 µM is -7.66%.

As for `Cc1cc(CNc2ccnn2CC(C)C)ccc1-n1cncn1`, the cytotoxicity at 10 µM came out at 24%.

In the case of `O=C(c1ccc(Br)o1)N1CCN(Cc2ccc(OC(F)(F)F)cc2)CC1`, the cytotoxicity at 10 µM turned out to be 21.7%.

Regarding `Cn1cc(CN2CCc3ccc(=O)n(CC4CC4)c3CC2)cn1`, the cytotoxicity at 10 µM stood at 3.24%.

For the compound `Cc1ccc(C(=O)N2CCc3c(COCC4CC4)cncc3C2)o1`, the cytotoxicity at 10 µM was -74.2%.

On to `CCCn1cc(-c2ccnc(NC3CCc4ccccc4C3)n2)c(C)n1` (stereo not given), for which the cytotoxicity at 10 µM came to 81.3%.

For `OCC1(Cc2ccccc2F)CCCN(c2ccc3ccccc3n2)C1` (stereo not given), the cytotoxicity at 10 µM is 22.7%.

In the case of `Cc1cnc(C)c(Oc2ccc(Cl)c(CN3CCCC3)c2Cl)n1`, the cytotoxicity at 10 µM came to 2.61%.

`Cc1nnc(CN2C[C@H](NC(=O)C3CCOCC3)[C@@H](C(C)C)C2)s1`: the cytotoxicity at 10 µM was -3.41%.

Turning to `CN1CCN(CCc2ncnn2-c2ccc3c(c2)OCO3)CC1`, the cytotoxicity at 10 µM is -0.00326%.

As to `CNc1nc(C)cc(NCc2cc(C)cc3c(C)c(C)[nH]c23)n1`, the cytotoxicity at 10 µM was -30.2%.

For `CCS(=O)(=O)NCc1cccnc1N1CCCC(O)C1` (stereo not given), the cytotoxicity at 10 µM was 1.91%.

Consider `Cc1nc(N)ncc1C(=O)N1CCCC(CCc2ccc(F)cc2)C1` (stereo not given), for which the cytotoxicity at 10 µM was -8.3%.

Turning to `Cc1ncnc(N2CCCN(c3nc4ccccc4s3)CC2)c1C`, the cytotoxicity at 10 µM stood at 55.5%.

Take `CN(C)CC1(O)CCCN(C(=O)Cn2ccc3ccccc32)CC1` (stereo not given): the cytotoxicity at 10 µM is -1.96%.

Regarding `O=C(O)CSc1nnc(-c2cn[nH]c2)n1-c1ccccc1C(F)(F)F`, the cytotoxicity at 10 µM stood at 1.2%.

In the case of `CCc1cnc(N)nc1NC(C)c1ccc(C)c(C)c1` (stereo not given), the cytotoxicity at 10 µM was 21.3%.

Turning to `COc1ccc(CN(CC2CCCO2)c2nc3c(s2)c(C)nn3C)cc1` (stereo not given), the cytotoxicity at 10 µM worked out at 11.4%.

As for `COc1cc(Oc2ncccc2C(F)(F)F)ccc1CN1CCCC1`, the cytotoxicity at 10 µM came out at 38.8%.

For `Cc1cc2c(N3CCC(N(C)Cc4nccs4)CC3)ncnc2s1`, the cytotoxicity at 10 µM is 45%.

Take `COc1cccc(C2CCN(c3ccc4cc[nH]c4n3)C2)c1OC` (stereo not given): the cytotoxicity at 10 µM stood at 50.2%.

Consider `CN1CC2(CCN(C(=O)c3ccc4c(=O)n(C)cnc4c3)C2)OC1=O` (stereo not given), for which the cytotoxicity at 10 µM stood at 2.41%.

Consider `Cc1c(CN2CCCC(C(=O)c3ccc(C(C)(C)C)cc3)C2)cnn1C` (stereo not given), for which the cytotoxicity at 10 µM came out at 10.4%.

Turning to `N[C@@H]1c2ccccc2C2(CCN(c3cccc(C(F)(F)F)n3)CC2)[C@H]1O`, the cytotoxicity at 10 µM was 0.243%.

On to `Cc1noc(-c2ccnc(Oc3ccc(CN4CCCC4)cc3F)c2)n1`, for which the cytotoxicity at 10 µM came out at 15.7%.

For the compound `Cc1sc2nc(CCN)nc(N3CC(N4CCCCC4)C3)c2c1C`, the cytotoxicity at 10 µM is -21.9%.

`CCC(NC(=O)C1CCN(S(C)(=O)=O)CC1)c1ccc(C)cc1C` (stereo not given): the cytotoxicity at 10 µM is -10.6%.

With `O=C1CC(c2ccc3c(c2)OCO3)c2cnn(C3CCCC3)c2N1` (stereo not given), the cytotoxicity at 10 µM amounted to 24.3%.

With `NC(=O)CCn1cc(CNCCCc2ccccc2O)c2ccccc21`, the cytotoxicity at 10 µM worked out at 8.92%.

Consider `Cc1cccc(-c2noc(CN3CC(n4cc(C)cn4)C3)n2)c1`, for which the cytotoxicity at 10 µM was -8.8%.

As to `Cc1noc(NC(=O)c2ccc(OC(F)(F)F)cc2)n1`, the cytotoxicity at 10 µM was 33.5%.

Consider `Cc1noc(NC(=O)c2ccc(Br)cc2)n1`, for which the cytotoxicity at 10 µM worked out at 32.9%.

For the compound `CC(C)Cc1ccc(S(=O)(=O)Nc2ccc(=O)n(C)c2)cc1`, the cytotoxicity at 10 µM was determined as 46.3%.

Turning to `c1cnc(-c2nc(CN3CCOC(Cn4cncn4)C3)cs2)nc1` (stereo not given), the cytotoxicity at 10 µM was -15.2%.

On to `Cc1nc2cc(C3CCN(Cc4cccc(F)c4F)C3)nn2c(O)c1C` (stereo not given), for which the cytotoxicity at 10 µM is 0.333%.

With `Cc1ccc(CN(Cc2ncc[nH]2)C2CC(C)(C)NC(C)(C)C2)o1`, the cytotoxicity at 10 µM is -15.2%.

On to `Cc1ccc(N(CC(=O)c2ccc(Br)cc2)C2=NCCCCC2)cc1`, for which the cytotoxicity at 10 µM was found to be 36.5%.

For the compound `COc1ccc(F)c(CN(CCCn2ccnc2)Cc2ccc(C)s2)c1`, the cytotoxicity at 10 µM is -7.14%.

Take `COc1ccc(C)cc1CN1CCC(c2cc3ncccc3cn2)CC1`: the cytotoxicity at 10 µM turned out to be 20.5%.

As for `CN1CCC2(COCCN(Cc3cccc(C#N)c3)C2)C1` (stereo not given), the cytotoxicity at 10 µM was found to be 0.0422%.

Regarding `COCCNC(=O)C1CN(Cc2ccncc2)Cc2ccnn2C1` (stereo not given), the cytotoxicity at 10 µM was -83%.

Turning to `CN(C)C[C@]12COC[C@H]1CN(Cc1ccccn1)C2`, the cytotoxicity at 10 µM is 5.89%.

As for `O=C([C@H]1C[C@H]2OCC[C@H]2N(Cc2ccoc2)C1)N1CCCCO1`, the cytotoxicity at 10 µM is -73.2%.

As for `COc1ccc(CN2CCO[C@H]3[C@H](OCc4ccncc4)CC[C@@H]32)cc1`, the cytotoxicity at 10 µM is -30.9%.

`Cc1nc(CN2CCN3C[C@H](Oc4cncnc4)C[C@H]3C2)cs1`: the cytotoxicity at 10 µM was -81.4%.

As to `Fc1cccc(N2CCCC3(CN(Cc4nccs4)CCO3)C2)c1` (stereo not given), the cytotoxicity at 10 µM was -58.2%.

Consider `COc1cc(N2CCC3(CCN(Cc4csc(C)n4)C3=O)C2)ncn1` (stereo not given), for which the cytotoxicity at 10 µM was -104%.

In the case of `Cc1noc(C)c1CN1CCC[C@]2(C[C@@H](Oc3ccccn3)CO2)C1`, the cytotoxicity at 10 µM was -67.1%.

On to `Cc1cc(CN2C[C@@H]3CN(C(=O)c4cccn4C)CCO[C@@H]3C2)no1`, for which the cytotoxicity at 10 µM is -148%.

Consider `Cc1nc([C@H]2C[C@@H]3CCN(Cc4scnc4C)C[C@H]3O2)no1`, for which the cytotoxicity at 10 µM is -129%.

Consider `O=C1CC(c2ccncc2)C2(CCN(CCc3ccccc3)CC2)N1` (stereo not given), for which the cytotoxicity at 10 µM was -1.58%.
